Assay results from ChEMBL document CHEMBL1127344, “Tridentate ligands containing the SNS donor atom set as a novel backbone for the development of technetium brain-imaging agents” (J Med Chem, 1994).

Assays:
[1] = species on record: Rattus norvegicus; test: Tested for biodistribution of compound at 60 min in rat kidney; assay type: ADME, organism-based; conditions: in vivo, 1 h
[2] = species on record: Mus musculus; test: Tested for biodistribution of compound at 60 min in mice spleen; assay type: ADME, organism-based; conditions: in vivo, 1 h
In short: (§1)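 Male Swiss albino mice, at least five per group, received HPLC-purified 99mTc complex by tail vein. The complex was reconstituted in 50% methanol (0.1 mL, 2-3 μCi). Mice were killed by cardiectomy under light ether at 1-60 min pi. Organs were weighed and γ-counted against a 1% injected-dose standard to give % dose/organ. Blood and muscle were taken as 7% and 43% of body weight.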

[3] = species on record: Mus musculus; test: Tested for biodistribution of compound at 10 min in mice stomach; assay type: ADME, organism-based; conditions: in vivo
In short: (§2)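 Male Swiss albino mice, at least five per group, received 0.1 mL (2-3 μCi) of HPLC-purified 99mTc complex reconstituted in 50% methanol by tail vein. They were killed by cardiectomy under light ether anesthesia at set times (1-60 min pi). Organs were weighed and γ-counted against a 1% injected-dose standard to give % dose/organ. Blood and muscle were taken as 7% and 43% of body weight.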

[4] = species on record: Rattus norvegicus; test: Tested for biodistribution of compound at 30 min in rat s. intestine; assay type: ADME, organism-based; conditions: in vivo, 0.5 h
[5] = species on record: Rattus norvegicus; test: Tested for biodistribution of compound at 60 min in rat liver; assay type: ADME, organism-based; conditions: in vivo, 1 h
[6] = species on record: Mus musculus; test: Tested for biodistribution of compound at 1 min in mice stomach; assay type: ADME, organism-based; conditions: in vivo; in short: as §2
[7] = species on record: Mus musculus; test: Tested for biodistribution of compound at 30 min in mice brain; assay type: ADME, organism-based; conditions: in vivo, 0.5 h; in short: as §2
[8] = species on record: Mus musculus; test: Tested for biodistribution of compound at 10 min in mice urine; assay type: ADME, organism-based; conditions: in vivo; in short: as §2
[9] = species on record: Rattus norvegicus; test: Tested for biodistribution of compound at 30 min in rat lungs; assay type: ADME, organism-based, Lung; conditions: in vivo, 0.5 h
[10] = species on record: Mus musculus; test: Tested for biodistribution of compound at 1 min in mice spleen; assay type: ADME, organism-based; conditions: in vivo; in short: as §2
[11] = species on record: Mus musculus; test: Tested for biodistribution of compound at 5 min in mice kidney; assay type: ADME, organism-based; conditions: in vivo; in short: as §1
[12] = species on record: Rattus norvegicus; test: Tested for biodistribution of compound at 30 min in rat kidney; assay type: ADME, organism-based; conditions: in vivo, 0.5 h
In short: (§3)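 Wistar rats under ether anesthesia were dosed through the femoral vein with 0.1 mL of 99mTc complex (3-6 μCi) and dissected 5-60 min pi. Tissue radioactivity was γ-counted against a 1% injected-dose standard and expressed as % dose/organ. Blood and muscle were calculated from sample weight assuming 7% and 43% of body weight.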

[13] = species on record: Mus musculus; test: Tested for biodistribution of compound at 60 min in mice blood; assay type: ADME, organism-based; conditions: in vivo, 1 h; in short: as §1
[14] = species on record: Mus musculus; test: Tested for biodistribution of compound at 1 min in mice intestine; assay type: ADME, organism-based; conditions: in vivo; in short: as §2
[15] = species on record: Rattus norvegicus; test: Tested for biodistribution of compound at 60 min in rat spleen; assay type: ADME, organism-based; conditions: in vivo, 1 h
[16] = species on record: Mus musculus; test: Tested for biodistribution of compound at 10 min in mice kidney; assay type: ADME, organism-based; conditions: in vivo; in short: as §2
[17] = species on record: Mus musculus; test: Tested for biodistribution of compound at 1 min in mice liver; assay type: ADME, organism-based; conditions: in vivo; in short: as §2
[18] = species on record: Rattus norvegicus; test: Tested for biodistribution of compound at 60 min in rat heart; assay type: ADME, organism-based; conditions: in vivo, 1 h
[19] = species on record: Rattus norvegicus; test: Tested for biodistribution of compound at 30 min in rat stomach; assay type: ADME, organism-based; conditions: in vivo, 0.5 h
[20] = species on record: Mus musculus; test: Tested for biodistribution of compound at 1 min in mice muscle; assay type: ADME, organism-based, Muscle tissue; conditions: in vivo; in short: as §2
[21] = species on record: Rattus norvegicus; test: Tested for biodistribution of compound at 30 min in rat brain; assay type: ADME, organism-based; conditions: in vivo, 0.5 h; in short: as §3
[22] = species on record: Mus musculus; test: Tested for biodistribution of compound at 30 min in mice muscle; assay type: ADME, organism-based, Muscle tissue; conditions: in vivo, 0.5 h; in short: as §2
[23] = species on record: Rattus norvegicus; test: Tested for biodistribution of compound at 5 min in rat lungs; assay type: ADME, organism-based, Lung; conditions: in vivo
[24] = species on record: Rattus norvegicus; test: Tested for biodistribution of compound at 5 min in rat blood; assay type: ADME, organism-based; conditions: in vivo
[25] = species on record: Mus musculus; test: Tested for biodistribution of compound at 30 min in mice lungs; assay type: ADME, organism-based, Lung; conditions: in vivo, 0.5 h; in short: as §2
[26] = species on record: Rattus norvegicus; test: Tested for biodistribution of compound at 10 min in rat stomach; assay type: ADME, organism-based; conditions: in vivo; in short: as §3
[27] = species on record: Mus musculus; test: Tested for biodistribution of compound at 1 min in mice blood; assay type: ADME, organism-based; conditions: in vivo; in short: as §2
[28] = species on record: Rattus norvegicus; test: Tested for biodistribution of compound at 5 min in rat s. intestine; assay type: ADME, organism-based; conditions: in vivo
[29] = species on record: Rattus norvegicus; test: Tested for biodistribution of compound at 5 min in rat kidney; assay type: ADME, organism-based; conditions: in vivo
[30] = species on record: Rattus norvegicus; test: Tested for biodistribution of compound at 5 min in rat stomach; assay type: ADME, organism-based; conditions: in vivo
[31] = species on record: Rattus norvegicus; test: Tested for biodistribution of compound at 10 min in rat brain; assay type: ADME, organism-based; conditions: in vivo; in short: as §3
[32] = species on record: Rattus norvegicus; test: Tested for biodistribution of compound at 5 min in rat muscle; assay type: ADME, organism-based, Muscle tissue; conditions: in vivo
[33] = species on record: Rattus norvegicus; test: Tested for biodistribution of compound at 10 min in rat spleen; assay type: ADME, organism-based; conditions: in vivo; in short: as §3
[34] = species on record: Rattus norvegicus; test: Tested for biodistribution of compound at 10 min in rat kidney; assay type: ADME, organism-based; conditions: in vivo; in short: as §3
[35] = species on record: Rattus norvegicus; test: Tested for biodistribution of compound at 30 min in rat l intestine; assay type: ADME, organism-based; conditions: in vivo, 0.5 h; in short: as §3
[36] = species on record: Rattus norvegicus; test: Tested for biodistribution of compound at 60 min in rat brain; assay type: ADME, organism-based; conditions: in vivo, 1 h
[37] = species on record: Mus musculus; test: Tested for biodistribution of compound at 10 min in mice heart; assay type: ADME, organism-based; conditions: in vivo; in short: as §2
[38] = species on record: Rattus norvegicus; test: Tested for biodistribution of compound at 5 min in rat spleen; assay type: ADME, organism-based; conditions: in vivo
[39] = species on record: Mus musculus; test: Tested for biodistribution of compound at 30 min in mice intestine; assay type: ADME, organism-based; conditions: in vivo, 0.5 h; in short: as §2
[40] = species on record: Mus musculus; test: Tested for biodistribution of compound at 1 min in mice kidney; assay type: ADME, organism-based; conditions: in vivo; in short: as §2
[41] = species on record: Rattus norvegicus; test: Tested for biodistribution of compound at 60 min in rat stomach; assay type: ADME, organism-based; conditions: in vivo, 1 h
[42] = species on record: Rattus norvegicus; test: Tested for biodistribution of compound at 60 min in rat muscle; assay type: ADME, organism-based, Muscle tissue; conditions: in vivo, 1 h
[43] = species on record: Mus musculus; test: Tested for biodistribution of compound at 5 min in mice muscle; assay type: ADME, organism-based, Muscle tissue; conditions: in vivo; in short: as §1
[44] = species on record: Rattus norvegicus; test: Tested for biodistribution of compound at 30 min in rat liver; assay type: ADME, organism-based; conditions: in vivo, 0.5 h
[45] = species on record: Mus musculus; test: Tested for biodistribution of compound at 10 min in mice lungs; assay type: ADME, organism-based, Lung; conditions: in vivo; in short: as §2
[46] = species on record: Mus musculus; test: Tested for biodistribution of compound at 1 min in mice brain; assay type: ADME, organism-based; conditions: in vivo; in short: as §2
[47] = species on record: Mus musculus; test: Tested for biodistribution of compound at 5 min in mice spleen; assay type: ADME, organism-based; conditions: in vivo; in short: as §1
[48] = species on record: Mus musculus; test: Tested for biodistribution of compound at 5 min in mice lungs; assay type: ADME, organism-based, Lung; conditions: in vivo; in short: as §1

Dose/organ [1]: 8.73%
Dose/organ [2]: 0.21%
Dose/organ [3]: 1.2%
Dose/organ [4]: 7.55%
Dose/organ [5]: 35.74%
Dose/organ [6]: 0.15%
Dose/organ [7]: 1.71%
Dose/organ [8]: 1.1%
Dose/organ [9]: 2.08%
Dose/organ [10]: 0.03%
Dose/organ [11]: 3.14%
Dose/organ [12]: 6.33%
Dose/organ [13]: 1.21%
Dose/organ [14]: 2.61%
Dose/organ [15]: 0.46%
Dose/organ [16]: 3.18%
Dose/organ [17]: 1.96%
Dose/organ [18]: 0.15%
Dose/organ [19]: 2.19%
Dose/organ [20]: 17.26%
Dose/organ [21]: 0.53%
Dose/organ [22]: 8.18%
Dose/organ [23]: 9.38%
Dose/organ [24]: 18.89%
Dose/organ [25]: 3.09%
Dose/organ [26]: 2.37%
Dose/organ [27]: 5.24%
Dose/organ [28]: 5.96%
Dose/organ [29]: 3.22%
Dose/organ [30]: 2.18%
Dose/organ [31]: 1.16%
Dose/organ [32]: 28.6%
Dose/organ [33]: 0.77%
Dose/organ [34]: 4.26%
Dose/organ [35]: 1.27%
Dose/organ [36]: 0.46%
Dose/organ [37]: 0.46%
Dose/organ [38]: 0.58%
Dose/organ [39]: 18.99%
Dose/organ [40]: 1.7%
Dose/organ [41]: 2.05%
Dose/organ [42]: 10.6%
Dose/organ [43]: 24.17%
Dose/organ [44]: 29.63%
Dose/organ [45]: 9.78%
Dose/organ [46]: 3.56%
Dose/organ [47]: 0.28%
Dose/organ [48]: 15.37%
Substance: [4-methoxythio)phenolato][N,N-bis(2-mercaptoethyl)-N',N'-diethylethylenediamine] oxotechnetium
